The test system of data set [1] is MCF7. In words: Growth inhibition of human MCF7 cells after 48 hrs. To be noted: MCF7, 48 h; for TGI: read-out: pTGI (converted). Format: functional. Summed up:
(§1)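 NCI-60 human tumour cell line panel screen run at the US National Cancer Institute under its standard cytotoxicity protocol. It covers leukaemia, NSCLC, colon, CNS, melanoma, ovarian, renal, prostate and breast lines. An initial single-dose test was followed by five-dose testing with 48 h compound exposure.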

The subject of a further data set is SR. Put plainly: Growth inhibition of human SR cells after 48 hrs. It is filed as functional. To be noted: for TGI: read-out: pTGI (converted). The essentials:
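Run by the NCI 58-cell-line screen under its standard cytotoxicity protocol. Compounds were first tested at a single dose, then at five doses. Cells were exposed to compound for 48 h.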

Data set [2] in a line: Cytotoxicity against human fibroblasts assessed as cell viability after 24 hrs incubation by MTT assay. Format: cell-based. The note with it: Fibroblast. Summed up: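 Cell lines came from DSMZ; primary human fibroblasts served as non-cancer controls. Cells were grown in medium with 10% FCS, seeded at 50,000 cells/ml, and grown 2 days at 37 °C, 10% CO2. Serial dilutions were then added for 24 h. MTT (final 0.5 mg/ml) was added for 2 h. Formazan was pelleted, PBS-washed, dissolved in isopropanol/0.4% HCl and read at 590 nm. Two parallel experiments were run. IC50 was taken as the concentration giving 50% of untreated-control absorbance.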

Data set [3] in a line: Octanol-water partition coefficient, log P of the compound by HPLC analysis. It is filed as physicochemical. Summed up:
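Lipophilicity was measured by reversed-phase HPLC on a Nucleosil C18 column with isocratic water/methanol (3:1) at 0.5 ml/min and UV detection at 230 and 245 nm. Dead time was set with thiourea (t0 0.728 min). Retention factor was k = (tR − t0)/t0, and log P came from a calibration against at least six reference compounds.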

For data set [4], the system named is MCF7. Put plainly: Cell cycle arrest in human MCF7 cells assessed as accumulation at G0/G1 phase after 30 mins by propidium iodide staining-based flow cytometric analysis. Format: functional. Summed up:
(§2)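 MCF-7 cells (10^6) were treated with compounds for 24 h alongside a methanol vehicle control. They were fixed in cold 70% methanol at 4 °C for one day, washed in PBS and permeabilised with 0.1% saponin in PBS. They were then stained with propidium iodide plus RNase (1 mg/ml) for 30 min, and DNA-content distribution was read by FACScan flow cytometry.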
On the technique in general: A flow cytometer gives signals particle by particle.

For data set [5], the system named is MCF7. Put plainly: Cell cycle arrest in human MCF7 cells assessed as accumulation at S phase […] by propidium iodide staining-based flow cytometric analysis. It is filed as functional.
The subject of data set [6] is MCF7. Put plainly: Cell cycle arrest in human MCF7 cells assessed as accumulation at G2/M phase after 30 mins by propidium iodide staining-based flow cytometric analysis. It is filed as functional. The essentials:
as §2

Another data set relates to A-431. Put plainly: Reduction in ROS in human A431 cells assessed as decrease in hydrogen peroxide level at 0.1 to 10 ng/ml after 1 hr by DCHFA assay. It is filed as functional, cell-based. The essentials:
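A-431 cells were seeded at 10^5 per well and exposed to a range of compound concentrations for 1 h. They were then loaded with DCHFA probe for 30 min in the dark. Fluorescence was read immediately at ex/em 485/528 nm and expressed as arbitrary units per 10^5 cells.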

A further data set deals with Escherichia coli. In words: Antimicrobial activity against Escherichia coli tolC assessed as inhibition at 20 ug/6 mm disk after 1 to 2 days by agar diffusion assay. Format: functional. Summed up: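 Standard agar diffusion: 6-mm paper disks loaded with 20 µg of compound were placed on inoculated plates. Inhibition-zone diameter (mm) was read after 1 and 2 days of growth.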
A general note: Agar diffusion results depend on both activity and mobility in agar.

Another data set relates to HOP-62. In words: Growth inhibition of human HOP62 cells after 48 hrs. To be noted: HOP-62, 48 h; for CC50: read-out: pLC50 (the source's name) (converted); for TGI: read-out: pTGI (converted). Format: functional. The essentials:
as §1

Data set [7] in a line: Growth inhibition of human SF295 cells after 48 hrs. Format: functional. To be noted: SF-295, 48 h; for CC50: read-out: pLC50 (the source's name) (converted); for TGI: read-out: pTGI (converted). The essentials: as §1
A short description of data set [8]: Growth inhibition of human NCI-ADR-RES cells after 48 hrs. It is filed as functional. To be noted: for TGI: read-out: pTGI (converted). The essentials:
as §1

The subject of a further data set is CCRF-CEM. Put plainly: Growth inhibition of human CCRF-CEM cells after 48 hrs. It is filed as functional. The note with it: for CC50: read-out: pLC50 (the source's name) (converted); for TGI: read-out: pTGI (converted). The essentials: as §1

These results are taken from ChEMBL document CHEMBL3351600, “Sulfur, selenium and tellurium pseudopeptides: synthesis and biological evaluation” (Bioorg Med Chem, 2014).

As usually defined, the GI50 is the concentration at which growth is held to half of that of the control. A higher GI50 goes with less potent growth inhibition. Usually LC50 stands for the concentration that kills 50% of the test population. A lower LC50 goes with a more lethal substance. As usually defined, the IC50 is the concentration needed to halve the response being measured. In general, logP refers to a log measure of how a compound divides between an organic and an aqueous phase.

Take `COc1ccc(N(CC(=O)NCCC[Te]c2ccccc2)C(=O)c2ccccc2)cc1`: the concentration for 50% growth inhibition (GI50) was 3.16 µM in the data set with MCF7 [1]; 2.82 µM with SR; 2.4 µM in the data set on HOP-62; 1.7 µM in data set [7]; 3.24 µM in data set [8]. For the same compound, the LC50 (concentration killing 50% of cells) with MCF7 [1] was 75.9 µM. Further, the TGI was 10.7 µM with MCF7 [1]; 10 µM with SR; 5.37 µM with HOP-62; 8.13 µM in data set [7]; 10.7 µM in data set [8]. Also, the LC50 (in the data set on SR; in [8]) was more than 100 µM each time. For the same compound, the IC50 in [2] came to 7.5 µM. The same compound showed a logP in [3] of 1.72. Besides, the Activity in the data set with MCF7 [4] is 85.01%; with MCF7 [5], 6.19%; in the data set on MCF7 [6], 8.8%; in the data set with A-431 it was “Dose-dependent effect”. Moreover, in the data set with Escherichia coli, the “diameter of the inhibition zone (DIZ)” value stood at 11 mm. Also, the CC50 in the data set on HOP-62 was 18.2 µM; in [7], more than 100 µM.

In the case of `CC1=C(SCCC(=O)OCC(=O)NCCC[Te]c2ccccc2)C(=O)c2ccccc2C1=O`, in the data set with MCF7 [1], the 50% growth inhibitory concentration (GI50) was 2.95 µM, the LC50 (concentration killing 50% of cells) was 57.5 µM and the TGI was 12.3 µM. Besides, in data set [2], the IC50 amounted to 13 µM. Moreover, in data set [3], the logP was determined as 3.8. In addition, in the data set on Escherichia coli, the “diameter of the inhibition zone (DIZ)” value came to 11 mm. In addition, in the data set with CCRF-CEM, growth was halved (GI50) at 2.4 µM, the CC50 is more than 100 µM and the TGI was 18.6 µM. In addition, in the data set with HOP-62, the concentration for 50% growth inhibition (GI50) was 1.91 µM, the CC50 was 23.4 µM and the TGI is 5.5 µM. In data set [7], halving of growth (GI50) required 1.7 µM, the CC50 was more than 100 µM and the TGI was 6.31 µM. In data set [8], the GI50 was 2.69 µM, the LC50 is 55 µM and the TGI was 10.2 µM.

Take `COc1ccc(N(CC(=O)NCCC[Te]c2ccccc2)C(=O)CCSC2=C(C)C(=O)c3ccccc3C2=O)cc1`: the GI50 in the data set on MCF7 [1] is 0.49 µM; in the data set with CCRF-CEM it was 0.417 µM; with HOP-62 it was 0.339 µM; in data set [8], 0.955 µM. The LC50 (concentration killing 50% of cells) with MCF7 [1] was 75.9 µM. The TGI with MCF7 [1] is 12 µM; in the data set on CCRF-CEM, 2.51 µM; with HOP-62, 1 µM; in [8], 5.01 µM. For the same compound, the IC50 in data set [2] came to 4 µM. In addition, the logP in [3] amounted to 1.97. For the same compound, the Activity with MCF7 [4] came to 88.62%; with MCF7 [5], 5.55%; with MCF7 [6], 5.84%. The “diameter of the inhibition zone (DIZ)” value in the data set with Escherichia coli is recorded as 12 mm. Besides, the CC50 with CCRF-CEM was more than 100 µM; in the data set on HOP-62 it was 3.8 µM; in data set [7] it was more than 100 µM. In [8], this compound had an LC50 of 41.7 µM.

As for `COc1ccc(N(CC(=O)NCCC[Te]c2ccccc2)C(=O)CNC(=O)OC(C)(C)C)cc1`, in the data set with MCF7 [1], the GI50 was 2.57 µM, the LC50 (concentration killing 50% of cells) was 37.2 µM and the TGI was 7.59 µM. Also, in the data set on SR, halving of growth (GI50) required 1.66 µM, the LC50 is more than 100 µM and the TGI was 7.76 µM. In data set [2], the 50% inhibitory concentration (IC50) came to 25 µM. The compound also displayed a logP in data set [3] of 4.2. The Activity entry in the data set on A-431 was “Dose-dependent effect”. Further, the “diameter of the inhibition zone (DIZ)” value in the data set with Escherichia coli amounted to 12 mm. Also, in the data set on HOP-62, growth was halved (GI50) at 2.19 µM, the CC50 is 11 µM and the TGI was 4.68 µM. Also, in data set [7], the GI50 was 1.29 µM, the CC50 was more than 100 µM and the TGI is 4.07 µM. In data set [8], it took 2.88 µM to inhibit growth by half (GI50), the 50% lethal concentration (LC50) is more than 100 µM and the TGI is 7.24 µM.
